Our source for the Activity, inhibition and viability values is ChEMBL document CHEMBL4376814, “Novel cyclin-dependent kinase 9 (CDK9) inhibitor with suppression of cancer stemness activity against non-small-cell lung cancer” (Eur J Med Chem, 2019).

Active and inactive are the calls of the source. The rule behind the calls is not given here.

The subject of assay [1] is NCI-H1299. Put plainly: Induction of cell cycle arrest in human H1299 cells assessed as accumulation at G2/M phase after 24 hrs by propidium iodide/RNase staining based flow cytometric analysis. It counts as functional. In a few lines: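 A549 and H1299 plated at 5×10^5 cells/mL in 6-well plates, treated after adherence for 24 h. Washed with PBS, fixed overnight in ice-cold 75% ethanol, stained with propidium iodide plus RNase A for 30 min at 37 °C, analysed by flow cytometry for phase distribution. Means ± SD, three independent experiments.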

Assay [2] addresses NT-3 growth factor receptor (Homo sapiens) (UniProt Q16288). Put plainly: Inhibition of recombinant human TrkC (510 to end residues) at 1 uM using GEEPLYWSFPAKKK as substrate measured after 40 mins in presence of [gamma33P]ATP by scintillation counting method relative to control.
The subject of assay [3] is NCI-H1299. Put plainly: Inhibition of tumorsphere formation in human H1299 cells after 2 weeks by microscopic analysis. It counts as functional, cell-based.
For assay [4], the system named is Eukaryotic elongation factor 2 kinase (Homo sapiens), O00418 [H23R]. Description: Inhibition of recombinant human EEF2K H23R mutant (2 to end residues) at 1 uM using RKKFGESEKTKTKEFL as substrate measured after 40 mins in presence of [gamma33P]ATP by scintillation counting method relative to control.
For assay [5], the target named is Insulin receptor-related protein (Homo sapiens) (UniProt P14616). Put plainly: Inhibition of recombinant human IRR (943 to 1266 residues) at 1 uM using myelin basic protein as substrate measured after 40 mins in presence of [gamma33P]ATP by scintillation counting method relative to control.
The next assay is filed under the species Homo sapiens. Put plainly: Inhibition of recombinant human Plk4 S34T mutant (1 to 273 residues) at 1 uM using casein as substrate measured after 120 mins in presence of [gamma33P]ATP by scintillation counting method relative to control.
For assay [6], the system named is A549. Put plainly: Antiproliferative activity against human A549 cells assessed as inhibition of cell viability at 1 uM after 72 hrs by CCK-8 assay relative to control. The conditions noted are these: A549, 72 h. It counts as functional. The essentials: (§1)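 Single-concentration viability screen using CCK-8. Cells were seeded at 3000/well and treated for 72 h. A450 read after 1-4 h with reagent. Percent inhibition calculated against untreated control and blank wells as (Ac−As)/(Ac−Ab)×100%.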
(In general: Tetrazolium assays rely on reduction of a dye to a coloured formazan, in cell work by metabolically active cells.)

Assay [7] addresses Focal adhesion kinase 1 (Homo sapiens) (UniProt Q05397). Description: Inhibition of recombinant human FAK (411 to 686 residues) at 1 uM using EEEEYEEEEEEYYIIEEEEEEYEEEEEEYYEEEEEEKKKK as substrate measured after 40 mins in presence of [gamma33P]ATP by scintillation counting method relative to control.
The target of assay [8] is Protein kinase C epsilon type (Homo sapiens) (UniProt Q02156). Description: Inhibition of recombinant human PKCepsilon (2 to end residues) at 1 uM using ERMRPRKRQGSVRRRV as substrate measured after 40 mins in presence of [gamma33P]ATP by scintillation counting method relative to control.
The target in assay [9] is Serine/threonine-protein kinase 35 (Homo sapiens) (UniProt Q8TDR2). Description: Inhibition of full length recombinant human CLIK1 at 1 uM using RSRSRSRSRSRSRSR as substrate measured after 40 mins in presence of [gamma33P]ATP by scintillation counting method relative to control.
Assay [10] deals with Tyrosine-protein kinase JAK2 (Homo sapiens) (UniProt O60674). Put plainly: Inhibition of recombinant human JAK2 (808 to end residues) at 1 uM using KTFCGTPEYLAPEVRREPRILSEEEQEMFRDFDYIADWC as substrate measured after 40 mins in presence of [gamma33P]ATP by scintillation counting method relative to control.
Assay [11] addresses SRSF protein kinase 1 (Homo sapiens) (UniProt Q96SB4). Put plainly: Inhibition of human SRPK1 (2 to end residues) at 1 uM using RSRSRSRSRSRSRSR as substrate measured after 40 mins in presence of [gamma33P]ATP by scintillation counting method relative to control. In a few lines: (§2)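 Single-point inhibition at 1 µM was measured in the Eurofins KinaseProfiler panel. Values are the mean of two independent experiments.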

For assay [12], the system named is NCI-H1299. Put plainly: Induction of apoptosis in human H1299 cells assessed as increase in cleaved caspase 3 expression at 0.25 to 1 uM after 24 hrs by Western blot analysis. It counts as functional, cell-based. The essentials:
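A549 or H1299 cells exposed to the indicated concentrations for 24 h. Protein extracts then immunoblotted for apoptosis-pathway proteins (Bcl2, Bim, cleaved caspase 3).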
A general note: In western blotting, separated proteins are transferred to a membrane and probed.

Assay [13] deals with Tyrosine-protein kinase TXK (Homo sapiens) (UniProt P42681). Put plainly: Inhibition of human Txk (256 to end residues) at 1 uM using GEEPLYWSFPAKKK as substrate measured after 40 mins in presence of [gamma33P]ATP by scintillation counting method relative to control. In a few lines: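 Percent inhibition of kinase activity at a single compound concentration, measured by the outsourced Eurofins KinaseProfiler panel. Values are the mean of two independent experiments.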

Assay [14] addresses Serine/threonine-protein kinase N2 (Homo sapiens) (UniProt Q16513). Description: Inhibition of human PRK2 (501 to end residues) at 1 uM using AKRRRLSSLRA as substrate measured after 40 mins in presence of [gamma33P]ATP by scintillation counting method relative to control. The essentials: as §2
Assay [15] deals with Serine/threonine-protein kinase 32A (Homo sapiens) (UniProt Q8WU08). Put plainly: Inhibition of recombinant full-length human STK32A at 1 uM using casein as substrate measured after 120 mins in presence of [gamma33P]ATP by scintillation counting method relative to control.
In assay [16] the target is Dual specificity mitogen-activated protein kinase kinase 7 (Homo sapiens) (UniProt O14733). Description: Inhibition of recombinant human MKK7 (2 to end residues) at 1 uM using unactive JNK1a1 as substrate measured after 40 mins in presence of [gamma33P]ATP by scintillation counting method relative to control.
Assay [17] has as its system A549. Put plainly: Induction of apoptosis in human A549 cells assessed as viable cells at 1 uM after 48 hrs by AnnexinV-FITC/PI staining-based flow cytometric analysis (reference value: 88.8%). It counts as functional. The conditions noted are these: A549, 48 h, read-out: Activity.
The test system of assay [18] is A549. Description: Inhibition of tumorsphere formation in human A549 cells assessed as decrease in number of spheres at 0.25 to 1 uM after 2 weeks by microscopic analysis. It counts as functional, cell-based.
The target of assay [19] is Calcium/calmodulin-dependent protein kinase type II subunit delta (Homo sapiens) (UniProt Q13557). Description: Inhibition of recombinant full-length human CaMK2delta at 1 uM using calmodulin as substrate measured after 40 mins in presence of [gamma33P]ATP by scintillation counting method relative to control.
A further assay deals with MCF7. Description: Antiproliferative activity against human MCF7 cells assessed as inhibition of cell viability at 500 nM after 72 hrs by CCK-8 assay relative to control. The assay is classed as functional. The conditions noted are these: MCF7, 72 h. In a few lines: as §1
The target in assay [20] is Insulin receptor (Homo sapiens) (UniProt P06213). Description: Inhibition of recombinant human IR (1005 to 1310 residues) at 1 uM using KKSRGDYMTMQIG as substrate measured after 40 mins in presence of [gamma33P]ATP by scintillation counting method relative to control.

Chain of Insulin receptor-related protein (Homo sapiens) (P14616 27-742 limits assumed): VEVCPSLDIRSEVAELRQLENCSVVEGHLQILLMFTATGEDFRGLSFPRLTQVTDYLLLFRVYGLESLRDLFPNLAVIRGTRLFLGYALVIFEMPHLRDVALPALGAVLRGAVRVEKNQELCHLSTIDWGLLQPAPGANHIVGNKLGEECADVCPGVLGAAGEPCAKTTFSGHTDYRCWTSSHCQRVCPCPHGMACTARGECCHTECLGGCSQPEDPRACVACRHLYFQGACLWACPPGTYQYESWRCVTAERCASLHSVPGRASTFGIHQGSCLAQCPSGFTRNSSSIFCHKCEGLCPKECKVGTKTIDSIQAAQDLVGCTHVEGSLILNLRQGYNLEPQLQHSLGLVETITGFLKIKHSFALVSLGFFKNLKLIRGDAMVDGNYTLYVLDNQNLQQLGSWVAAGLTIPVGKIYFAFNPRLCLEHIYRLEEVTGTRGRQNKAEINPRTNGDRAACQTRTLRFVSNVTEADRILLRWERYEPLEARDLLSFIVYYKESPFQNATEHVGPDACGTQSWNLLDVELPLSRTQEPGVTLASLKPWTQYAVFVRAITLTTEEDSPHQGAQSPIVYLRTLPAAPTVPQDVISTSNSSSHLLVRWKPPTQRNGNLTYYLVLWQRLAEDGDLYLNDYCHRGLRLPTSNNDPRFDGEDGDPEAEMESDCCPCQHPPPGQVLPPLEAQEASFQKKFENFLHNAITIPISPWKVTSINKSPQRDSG
Chain of Insulin receptor-related protein (Homo sapiens) (P14616 747-1297 limits assumed): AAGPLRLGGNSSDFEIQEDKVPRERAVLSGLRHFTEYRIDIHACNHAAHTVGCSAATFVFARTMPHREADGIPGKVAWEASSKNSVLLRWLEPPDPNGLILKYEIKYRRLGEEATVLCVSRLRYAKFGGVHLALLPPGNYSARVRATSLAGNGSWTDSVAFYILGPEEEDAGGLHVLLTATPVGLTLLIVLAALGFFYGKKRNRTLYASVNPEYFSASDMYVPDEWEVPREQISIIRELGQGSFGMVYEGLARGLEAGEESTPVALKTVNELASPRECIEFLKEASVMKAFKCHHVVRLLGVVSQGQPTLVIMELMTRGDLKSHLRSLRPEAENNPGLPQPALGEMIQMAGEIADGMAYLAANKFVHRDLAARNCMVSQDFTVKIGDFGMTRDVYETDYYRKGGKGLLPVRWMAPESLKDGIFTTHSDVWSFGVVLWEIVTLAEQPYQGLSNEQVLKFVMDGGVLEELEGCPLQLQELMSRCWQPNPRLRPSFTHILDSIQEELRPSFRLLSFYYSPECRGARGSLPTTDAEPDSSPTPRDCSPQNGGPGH
Chain of NT-3 growth factor receptor (Homo sapiens) (Q16288 32-839 limits assumed): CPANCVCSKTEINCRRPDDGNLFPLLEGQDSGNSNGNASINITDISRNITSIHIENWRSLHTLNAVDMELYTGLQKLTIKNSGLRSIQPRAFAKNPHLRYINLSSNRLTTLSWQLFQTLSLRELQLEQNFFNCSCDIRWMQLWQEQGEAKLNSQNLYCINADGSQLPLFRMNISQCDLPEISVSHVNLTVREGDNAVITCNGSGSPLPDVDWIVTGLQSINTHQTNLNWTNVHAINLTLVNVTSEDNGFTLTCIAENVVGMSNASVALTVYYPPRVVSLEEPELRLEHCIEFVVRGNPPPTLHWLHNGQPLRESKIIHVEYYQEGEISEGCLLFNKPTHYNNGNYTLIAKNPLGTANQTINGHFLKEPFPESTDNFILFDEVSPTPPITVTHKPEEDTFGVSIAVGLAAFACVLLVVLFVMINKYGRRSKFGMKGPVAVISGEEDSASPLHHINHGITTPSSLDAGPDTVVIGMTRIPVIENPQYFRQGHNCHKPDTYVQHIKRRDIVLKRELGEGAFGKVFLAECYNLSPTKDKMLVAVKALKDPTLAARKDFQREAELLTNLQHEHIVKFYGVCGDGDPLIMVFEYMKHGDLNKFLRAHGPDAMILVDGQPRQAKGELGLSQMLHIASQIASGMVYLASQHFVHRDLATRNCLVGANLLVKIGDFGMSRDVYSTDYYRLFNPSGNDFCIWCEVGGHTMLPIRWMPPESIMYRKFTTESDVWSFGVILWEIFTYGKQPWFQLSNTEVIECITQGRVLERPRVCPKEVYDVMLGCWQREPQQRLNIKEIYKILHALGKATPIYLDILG
Chain of Focal adhesion kinase 1 (Homo sapiens) (Q05397 2-1052 limits assumed): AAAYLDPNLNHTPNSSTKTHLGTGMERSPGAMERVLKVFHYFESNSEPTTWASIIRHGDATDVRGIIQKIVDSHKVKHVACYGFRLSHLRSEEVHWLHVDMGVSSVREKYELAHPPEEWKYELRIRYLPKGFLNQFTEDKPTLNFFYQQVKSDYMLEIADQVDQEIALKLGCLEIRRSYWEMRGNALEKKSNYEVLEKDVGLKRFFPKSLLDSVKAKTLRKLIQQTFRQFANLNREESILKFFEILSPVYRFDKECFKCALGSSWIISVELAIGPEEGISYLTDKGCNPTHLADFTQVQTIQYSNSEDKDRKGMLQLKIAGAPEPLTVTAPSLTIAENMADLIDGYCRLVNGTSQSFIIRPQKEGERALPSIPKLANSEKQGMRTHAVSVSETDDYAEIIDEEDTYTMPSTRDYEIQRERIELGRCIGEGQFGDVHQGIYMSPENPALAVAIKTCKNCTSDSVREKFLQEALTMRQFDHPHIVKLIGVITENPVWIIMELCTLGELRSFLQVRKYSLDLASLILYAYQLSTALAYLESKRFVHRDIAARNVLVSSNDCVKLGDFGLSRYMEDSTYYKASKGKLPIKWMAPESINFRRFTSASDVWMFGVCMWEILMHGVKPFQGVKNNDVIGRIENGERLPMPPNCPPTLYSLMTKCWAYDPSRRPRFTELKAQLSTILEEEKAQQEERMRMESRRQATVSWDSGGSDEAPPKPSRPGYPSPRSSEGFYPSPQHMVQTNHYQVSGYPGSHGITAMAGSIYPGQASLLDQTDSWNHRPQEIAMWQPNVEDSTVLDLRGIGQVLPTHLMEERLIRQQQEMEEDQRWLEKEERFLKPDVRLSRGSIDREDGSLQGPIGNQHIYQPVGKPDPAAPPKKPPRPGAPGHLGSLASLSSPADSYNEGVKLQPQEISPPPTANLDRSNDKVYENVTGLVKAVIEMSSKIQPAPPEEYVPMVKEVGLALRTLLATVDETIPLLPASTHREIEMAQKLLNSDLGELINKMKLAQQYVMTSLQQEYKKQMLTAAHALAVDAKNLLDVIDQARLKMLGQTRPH
Chain of Eukaryotic elongation factor 2 kinase (Homo sapiens), O00418 [H23R] (O00418 whole entry H23R, the tested form may be a part): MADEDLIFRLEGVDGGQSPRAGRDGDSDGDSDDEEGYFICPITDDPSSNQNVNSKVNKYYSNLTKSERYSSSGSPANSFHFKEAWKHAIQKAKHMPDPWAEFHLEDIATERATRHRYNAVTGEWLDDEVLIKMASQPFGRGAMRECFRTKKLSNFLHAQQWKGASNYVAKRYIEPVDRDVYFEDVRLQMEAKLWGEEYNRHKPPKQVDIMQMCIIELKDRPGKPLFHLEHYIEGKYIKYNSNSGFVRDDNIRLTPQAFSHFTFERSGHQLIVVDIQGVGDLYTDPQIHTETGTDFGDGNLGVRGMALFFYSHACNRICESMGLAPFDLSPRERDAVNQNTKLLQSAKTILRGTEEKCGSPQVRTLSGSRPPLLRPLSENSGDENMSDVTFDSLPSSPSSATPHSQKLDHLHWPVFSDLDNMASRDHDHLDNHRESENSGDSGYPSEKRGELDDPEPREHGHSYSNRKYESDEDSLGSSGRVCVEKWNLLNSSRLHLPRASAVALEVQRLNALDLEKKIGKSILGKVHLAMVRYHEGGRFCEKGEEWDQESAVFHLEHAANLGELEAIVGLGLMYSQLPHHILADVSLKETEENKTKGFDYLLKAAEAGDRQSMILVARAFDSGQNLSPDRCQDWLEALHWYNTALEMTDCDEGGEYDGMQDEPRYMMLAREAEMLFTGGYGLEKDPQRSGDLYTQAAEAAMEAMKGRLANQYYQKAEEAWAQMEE
Chain of Serine/threonine-protein kinase N2 (Homo sapiens) (Q16513 whole entry, looked up): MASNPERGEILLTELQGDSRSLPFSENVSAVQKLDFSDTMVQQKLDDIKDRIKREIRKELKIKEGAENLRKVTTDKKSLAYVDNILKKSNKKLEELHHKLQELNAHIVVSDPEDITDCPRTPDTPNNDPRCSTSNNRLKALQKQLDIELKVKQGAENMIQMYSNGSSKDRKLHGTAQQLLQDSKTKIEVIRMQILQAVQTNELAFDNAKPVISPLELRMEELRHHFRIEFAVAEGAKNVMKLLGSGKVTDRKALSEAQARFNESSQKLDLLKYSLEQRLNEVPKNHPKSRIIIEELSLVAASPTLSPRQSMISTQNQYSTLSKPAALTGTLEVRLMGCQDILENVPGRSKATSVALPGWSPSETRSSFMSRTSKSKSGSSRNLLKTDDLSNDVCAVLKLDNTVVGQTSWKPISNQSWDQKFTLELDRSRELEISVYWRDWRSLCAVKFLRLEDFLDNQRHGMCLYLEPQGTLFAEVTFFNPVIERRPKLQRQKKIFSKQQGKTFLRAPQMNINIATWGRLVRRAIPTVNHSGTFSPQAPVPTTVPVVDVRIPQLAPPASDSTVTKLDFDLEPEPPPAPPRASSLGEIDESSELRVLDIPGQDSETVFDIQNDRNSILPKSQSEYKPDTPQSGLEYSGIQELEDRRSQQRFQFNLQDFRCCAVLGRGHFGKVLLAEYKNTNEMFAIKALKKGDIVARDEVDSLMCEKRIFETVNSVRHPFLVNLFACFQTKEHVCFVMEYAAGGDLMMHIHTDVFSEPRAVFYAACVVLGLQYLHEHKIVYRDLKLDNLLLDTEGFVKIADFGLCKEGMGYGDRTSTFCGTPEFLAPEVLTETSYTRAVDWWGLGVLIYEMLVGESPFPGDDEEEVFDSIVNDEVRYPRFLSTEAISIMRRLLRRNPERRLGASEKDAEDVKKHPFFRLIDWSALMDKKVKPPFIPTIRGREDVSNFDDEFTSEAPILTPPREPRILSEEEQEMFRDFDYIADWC

In general, inhibition refers to the change of the read-out against control, counted positive when it falls. For the molecule `CN(C)C(=O)c1cc2cnc(Nc3ccc(NC(=O)CCCCCCCN=C=S)cc3)nc2n1C1CCCC1`, the Activity result in the assay with NCI-H1299 [1] was “Dose-dependent effect”. Further, the inhibition in assay [2] was 80%; in the assay on NCI-H1299 [3] it was “Dose-dependent effect”; in [4], -10%; in [5], 3%; in the assay listed under Homo sapiens, 50%; in assay [7] it was 22%. Further, the inhibition is -3% in [8]; 14% in assay [9]; 4% in assay [10]; 12% in assay [11]; 81% in assay [13]; 11% in assay [14]. The inhibition was 33% in [15], 35% in [16], 36% in assay [19] and -6% in [20]. Moreover, in the assay with A549 [6], the inhibition at 1 µM was found to be 85.6%. In addition, the result in the assay with NCI-H1299 [12] and with A549 [18] was Active. Also, in the assay on A549 [17], the viability at 1 µM was 74.8%. In addition, in the assay on MCF7, the inhibition at 0.5 µM came to 62%.
